The results in this text go back to ChEMBL document CHEMBL1157195, “Synthesis, cytotoxic activity, and SAR analysis of the derivatives of taxchinin A and brevifoliol” (Bioorg Med Chem, 2008).

Each structure is given as a SMILES string. The source made the active and inactive calls. No cut-off for these calls is given here.

Broadly, the IC50 is the point on the concentration scale where inhibition reaches its midpoint.

In the first assay the test system is A459. Briefly: (§1) Cytotoxicity against human A459 cells after 72 hrs by sulforhodamine B assay. It is filed as cell-based.
Details: not given
In a few lines:
(§2)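 Human non-small lung cancer cells (A459, ATCC), exponentially growing, seeded at 4 × 10^4/mL in 96-well plates and pre-incubated 72 h at 37 °C, 5% CO2. Compounds added at 100, 10, 1 and 0.1 μM; further 72 h exposure. Cells fixed with cold 50% TCA (4 °C, 1 h), stained 30 min with 0.4% SRB in 1% acetic acid, dye solubilized in 10 mM unbuffered Tris; OD read at 570 nm.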
Turning to `C=C1[C@H]2C[C@]3(C(C)(C)O)CC(=O)C(C)=C3[C@@H](OC(=O)c3ccccc3)[C@H](OC(C)=O)[C@]2(C)[C@@H](OC(C)=O)C[C@@H]1O`, the result was inactive.
Turning to `C=C1[C@H]2C[C@]3(C(C)(C)O)C[C@H](O)C(C)=C3[C@@H](OC(=O)c3ccccc3)[C@H](OC(C)=O)[C@]2(C)[C@@H](OC(C)=O)C[C@@H]1O`, the result was inactive.

Test system in a further assay: not listed separately
The description is as §1. Type of assay: cell-based. Conditions: Homo sapiens, A459, 72 h; read-out: IC50. In a few lines: as §2
Regarding `C=C1C(=O)C[C@H](OC(C)=O)[C@@]2(C)[C@@H](OC(C)=O)[C@H](OC(=O)c3ccccc3)C3=C(C)[C@H]4C[C@]3([C@@H](OC(C)=O)[C@H]12)C(C)(C)O4`, the IC50 is 0.75 µM.
`CC(=O)O[C@H]1CC=C(C=O)[C@H]2C[C@]3(C(C)(C)O)CC(=O)C(C)=C3[C@@H](OC(=O)c3ccccc3)[C@H](OC(C)=O)[C@]12C`: the IC50 was 31.6 µM.
For the compound `C=C1[C@@H](O)C[C@H](OC(C)=O)[C@@]2(C)[C@@H](OC(C)=O)[C@H](OC(=O)c3ccccc3)C3=C(C)C(=O)C[C@@]3(C(C)(C)O)[C@@H](OC(C)=O)[C@H]12` [13-OXO-TAXCHININ A], the IC50 came to 91.6 µM.
`C=C1C(=O)C[C@H](OC(C)=O)[C@@]2(C)[C@@H](OC(C)=O)[C@H](OC(=O)c3ccccc3)C3=C(C)C(=O)C[C@@]3(C(C)(C)O)[C@@H](OC(C)=O)[C@H]12` [5,13-DIOXOTAXCHININ A]: the half-inhibitory concentration (IC50) was 1.68 µM.
Take `C=C1C(=O)C=C[C@@]2(C)[C@@H](OC(C)=O)[C@H](OC(=O)c3ccccc3)C3=C(C)C(=O)C[C@@]3(C(C)(C)O)[C@@H](OC(C)=O)[C@H]12`: the IC50 turned out to be 2.48 µM.
On the same count and under the same terms, to `C=C1[C@@H](O[Si](CC)(CC)CC)C[C@H](OC(C)=O)[C@@]2(C)[C@@H](OC(C)=O)[C@H](OC(=O)c3ccccc3)C3=C(C)[C@@H](O[Si](CC)(CC)CC)C[C@@]3(C(C)(C)O)[C@@H](OC(C)=O)[C@H]12` belongs 87.3 µM.
Still for that read-out and setting: the result for `C=C1C(=O)C=C[C@]2(C)[C@@H]1C=C1CC(=O)C(C)=C1[C@@H](OC(=O)c1ccccc1)[C@@H]2OC(C)=O` reads 2.8 µM; that for `C=C1C(=O)C[C@H](OC(C)=O)[C@@]2(C)[C@@H](OC(C)=O)[C@H](OC(=O)c3ccccc3)C3=C(C)[C@@H](O[Si](C)(C)C(C)(C)C)C[C@@]3(C(C)(C)O)[C@@H](OC(C)=O)[C@H]12`, 0.48 µM.
Turning to `C=C1[C@@H](O)C[C@H](OC(C)=O)[C@@]2(C)[C@@H](OC(C)=O)[C@H](OC(=O)c3ccccc3)C3=C(C)[C@@H](O[Si](C)(C)C(C)(C)C)C[C@@]3(C(C)(C)O)[C@@H](OC(C)=O)[C@H]12`, the IC50 was determined as 12.4 µM.
For the compound `C=C1C(=O)C[C@H](OC(C)=O)[C@@]2(C)[C@@H](OC(C)=O)[C@H](OC(=O)c3ccccc3)C3=C(C)[C@@H](O)C[C@@]3(C(C)(C)O)[C@@H](OC(C)=O)[C@H]12`, the IC50 worked out at 3.16 µM.
Same read-out and setting: to `C=C1C(=O)C=C[C@]2(C)[C@@H]1C[C@]1(C(C)(C)O)CC(=O)C(C)=C1[C@@H](OC(=O)c1ccccc1)[C@@H]2OC(C)=O` belongs 6.22 µM; to `C=C1C(=O)C=C[C@@]2(C)[C@@H](OC(C)=O)[C@H](OC(=O)c3ccccc3)C3=C(C)[C@@H](O)C[C@@]3(C(C)(C)O)[C@@H](OC(C)=O)[C@H]12`, 5.89 µM.
The same measure, in the same setting: to `C=C1[C@H]2C=C3CC(=O)C(C)=C3C(OC(=O)c3ccccc3)=C[C@]2(C)[C@@H](OC(C)=O)C[C@@H]1O` belongs 80.7 µM; to `C=C1[C@H]2C=C3CC(=O)C(C)=C3[C@@H](OC(=O)c3ccccc3)[C@H](OC(C)=O)[C@]2(C)[C@@H](OC(C)=O)C[C@@H]1O`, 21.5 µM.
Regarding `CC(=O)O[C@H]1CC=C(C=O)[C@H]2C[C@@]34C[C@@H](OC3(C)C)C(C)=C4[C@@H](OC(=O)c3ccccc3)[C@H](OC(C)=O)[C@]12C`, the IC50 came out at 6.17 µM.
Regarding `C=C1[C@@H](O[Si](CC)(CC)CC)C[C@H](OC(C)=O)[C@]2(C)[C@@H]1C=C1CC(=O)C(C)=C1[C@@H](OC(=O)c1ccccc1)[C@@H]2OC(C)=O`, the half-inhibitory concentration (IC50) came out at 17.4 µM.
Turning to `C=C1[C@@H](O)C[C@H](OC(C)=O)[C@@]2(C)[C@@H](OC(C)=O)[C@H](OC(=O)c3ccccc3)C3=C(C)[C@@H](O)C[C@@]3(C(C)(C)O)[C@@H](OC(C)=O)[C@H]12` [TAXCHININ A], the IC50 is 60.5 µM.
Take `CC(=O)O[C@H]1CC=C(C=O)[C@H]2C=C3CC(=O)C(C)=C3[C@@H](OC(=O)c3ccccc3)[C@H](OC(C)=O)[C@]12C`: the IC50 came out at 11.3 µM.
For `C=C1[C@H]2C[C@@]34C[C@@H](OC3(C)C)C(C)=C4[C@@H](OC(=O)c3ccccc3)[C@H](OC(C)=O)[C@]2(C)[C@@H](OC(C)=O)C[C@@H]1O`, the IC50 came out at 46.5 µM.

The same assay, now with this note: a459.
Regarding `C=C1[C@@H](O[Si](C)(C)C(C)(C)C)C[C@H](OC(C)=O)[C@@]2(C)[C@@H](OC(C)=O)[C@H](OC(=O)c3ccccc3)C3=C(C)[C@@H](O[Si](C)(C)C(C)(C)C)C[C@@]3(C(C)(C)O)[C@@H](OC(C)=O)[C@H]12`, the IC50 result is recorded as “Not Active”.
On the same count and under the same terms, the result for `C=C1[C@@H](O)C[C@H](OC(C)=O)[C@@]2(C)[C@@H](OC(C)=O)[C@H](OC(=O)c3ccccc3)C3=C(C)[C@H]4C[C@]3([C@@H](OC(C)=O)[C@H]12)C(C)(C)O4` reads “Not Active”.
